Test [1] deals with T1, Ankyrin repeat and protein kinase domain-containing protein 1 (Homo sapiens) (UniProt Q8NFD2).
T1 sequence (whole entry): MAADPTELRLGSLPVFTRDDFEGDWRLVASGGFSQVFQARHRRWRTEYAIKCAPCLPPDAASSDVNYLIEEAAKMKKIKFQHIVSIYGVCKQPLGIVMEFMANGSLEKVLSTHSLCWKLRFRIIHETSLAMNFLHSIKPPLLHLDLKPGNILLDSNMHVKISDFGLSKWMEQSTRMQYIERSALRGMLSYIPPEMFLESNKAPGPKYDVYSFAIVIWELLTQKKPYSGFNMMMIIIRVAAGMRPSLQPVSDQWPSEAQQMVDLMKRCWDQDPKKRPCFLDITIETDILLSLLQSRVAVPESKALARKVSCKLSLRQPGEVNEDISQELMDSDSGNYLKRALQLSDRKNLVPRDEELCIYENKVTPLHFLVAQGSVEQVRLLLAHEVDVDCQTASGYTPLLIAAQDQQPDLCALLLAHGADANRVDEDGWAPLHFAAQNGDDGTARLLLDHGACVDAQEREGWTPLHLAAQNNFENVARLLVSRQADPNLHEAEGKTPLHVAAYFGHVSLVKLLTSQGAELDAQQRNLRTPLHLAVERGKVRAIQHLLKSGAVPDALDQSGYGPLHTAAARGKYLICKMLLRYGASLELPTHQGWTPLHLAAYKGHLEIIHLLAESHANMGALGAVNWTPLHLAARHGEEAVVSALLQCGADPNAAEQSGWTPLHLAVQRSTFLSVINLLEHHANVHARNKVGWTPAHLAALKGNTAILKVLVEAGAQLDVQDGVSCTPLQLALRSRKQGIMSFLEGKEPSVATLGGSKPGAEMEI
The test can be described thus: Inhibition of ANKK1 at 1 uM.

In test [2] the target is Serine/threonine-protein kinase PAK 6 (Homo sapiens) (UniProt Q9NQU5). The test is described as follows: Inhibition of PAK6 at 1 uM.
The subject of test [3] is Tyrosine-protein kinase ABL1 (Homo sapiens), P00519 [M351T]. The test can be described thus: Inhibition of ABL1 M351T mutant at 1 uM. The method in brief: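 Ambit KINOMEscan screen at a single concentration across a 250–400 kinase panel, recorded as percent inhibition. Selectivity was expressed as S(90), the fraction of kinases inhibited >90%.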
In test [4] the target is T2, Serine/threonine-protein kinase Nek9 (Homo sapiens) (UniProt Q8TD19).
T2 sequence (whole entry): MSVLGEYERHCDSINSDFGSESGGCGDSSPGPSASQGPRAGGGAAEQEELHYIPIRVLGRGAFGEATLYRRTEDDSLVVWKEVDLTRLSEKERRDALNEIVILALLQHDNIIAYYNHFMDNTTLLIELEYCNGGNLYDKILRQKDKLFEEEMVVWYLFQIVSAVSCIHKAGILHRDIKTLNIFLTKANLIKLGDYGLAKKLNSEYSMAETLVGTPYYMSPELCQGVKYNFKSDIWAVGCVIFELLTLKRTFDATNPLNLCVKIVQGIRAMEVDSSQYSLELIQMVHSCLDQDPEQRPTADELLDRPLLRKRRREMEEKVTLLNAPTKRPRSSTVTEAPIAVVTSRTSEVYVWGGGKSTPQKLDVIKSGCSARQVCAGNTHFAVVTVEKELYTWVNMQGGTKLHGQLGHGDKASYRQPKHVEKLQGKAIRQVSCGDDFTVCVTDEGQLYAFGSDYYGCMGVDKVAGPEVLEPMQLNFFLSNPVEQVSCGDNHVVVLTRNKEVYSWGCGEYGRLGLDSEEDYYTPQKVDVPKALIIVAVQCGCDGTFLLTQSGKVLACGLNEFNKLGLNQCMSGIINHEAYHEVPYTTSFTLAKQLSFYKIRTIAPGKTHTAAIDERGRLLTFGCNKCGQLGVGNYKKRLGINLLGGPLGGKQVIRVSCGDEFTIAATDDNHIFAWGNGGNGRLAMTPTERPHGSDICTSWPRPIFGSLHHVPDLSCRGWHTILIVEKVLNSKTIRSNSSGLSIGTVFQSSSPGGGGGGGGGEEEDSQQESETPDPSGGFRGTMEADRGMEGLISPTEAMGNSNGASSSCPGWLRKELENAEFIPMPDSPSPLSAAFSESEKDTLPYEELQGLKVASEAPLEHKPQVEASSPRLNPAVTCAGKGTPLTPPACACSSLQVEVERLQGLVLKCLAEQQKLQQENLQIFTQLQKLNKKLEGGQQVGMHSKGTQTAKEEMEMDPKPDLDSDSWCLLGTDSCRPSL
The test is described as follows: Inhibition of NEK9 at 1 uM.

Test [5] has as its target T3, Serine/threonine-protein kinase MAK (Homo sapiens) (UniProt P20794).
T3 sequence (whole entry): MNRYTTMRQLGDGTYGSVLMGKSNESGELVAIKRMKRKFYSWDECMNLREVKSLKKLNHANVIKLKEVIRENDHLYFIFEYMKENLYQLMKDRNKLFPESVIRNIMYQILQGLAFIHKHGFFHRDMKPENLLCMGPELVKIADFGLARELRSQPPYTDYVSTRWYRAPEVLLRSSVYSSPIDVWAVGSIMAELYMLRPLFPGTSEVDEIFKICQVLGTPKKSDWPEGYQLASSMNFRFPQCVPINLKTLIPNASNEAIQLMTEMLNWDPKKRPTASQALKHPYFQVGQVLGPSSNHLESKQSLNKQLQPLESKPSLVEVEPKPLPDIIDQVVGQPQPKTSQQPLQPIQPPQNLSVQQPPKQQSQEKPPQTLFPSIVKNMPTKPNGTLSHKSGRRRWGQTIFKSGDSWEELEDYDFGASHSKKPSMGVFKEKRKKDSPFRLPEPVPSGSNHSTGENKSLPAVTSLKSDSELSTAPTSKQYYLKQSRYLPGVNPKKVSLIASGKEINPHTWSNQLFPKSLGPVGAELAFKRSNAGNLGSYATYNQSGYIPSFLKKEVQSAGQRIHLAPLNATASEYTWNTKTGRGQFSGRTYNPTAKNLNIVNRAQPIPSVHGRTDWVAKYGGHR
The test is described as follows: Inhibition of MAK at 1 uM.

Chain of Serine/threonine-protein kinase PAK 6 (Homo sapiens) (Q9NQU5 whole entry, looked up): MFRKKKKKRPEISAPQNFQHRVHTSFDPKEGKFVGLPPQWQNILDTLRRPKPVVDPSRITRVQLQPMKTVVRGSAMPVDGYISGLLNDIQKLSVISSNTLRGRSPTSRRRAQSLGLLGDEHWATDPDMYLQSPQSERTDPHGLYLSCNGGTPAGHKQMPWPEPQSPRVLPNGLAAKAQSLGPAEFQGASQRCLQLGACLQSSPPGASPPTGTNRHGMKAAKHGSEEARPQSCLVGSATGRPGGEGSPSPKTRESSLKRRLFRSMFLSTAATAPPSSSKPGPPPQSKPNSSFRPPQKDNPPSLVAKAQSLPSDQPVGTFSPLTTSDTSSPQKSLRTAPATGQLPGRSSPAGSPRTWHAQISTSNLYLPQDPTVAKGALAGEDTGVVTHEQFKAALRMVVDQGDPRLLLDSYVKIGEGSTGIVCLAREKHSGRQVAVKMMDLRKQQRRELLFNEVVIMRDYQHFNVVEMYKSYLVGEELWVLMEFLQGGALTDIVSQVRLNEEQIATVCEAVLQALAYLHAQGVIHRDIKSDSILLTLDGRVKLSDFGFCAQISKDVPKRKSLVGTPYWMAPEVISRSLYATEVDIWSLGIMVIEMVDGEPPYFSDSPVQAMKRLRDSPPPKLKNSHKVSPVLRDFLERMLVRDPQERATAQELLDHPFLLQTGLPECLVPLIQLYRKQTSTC

On to `FC(F)(F)c1ccc(Cl)cc1CN1CCNc2ncc(-c3ccnc(N4CCNCC4)c3)cc21`, for which the inhibition in test [1], in test [2], in test [3], in test [4] and in test [5] was under 50% each time.
Regarding `CN1CCN(c2ccc(-c3cnc4c(c3)N(Cc3cc(F)ccc3F)CCN4)cn2)CC1`, the inhibition was under 50% in test [1]; under 50% in test [2]; 71.9% in test [3]; under 50% in test [4]; under 50% in test [5].
As to `CN1CCN(c2ccc(-c3cnc4c(c3)N(Cc3cc(Cl)ccc3Cl)CCN4)cn2)CC1`, the inhibition was under 50% in test [1]; under 50% in test [2]; 68% in test [3]; under 50% in test [4]; under 50% in test [5].
For the molecule `O=C(O)c1ccc(-c2cnc3c(c2)N(Cc2cc(Cl)ccc2C(F)(F)F)CCN3)cc1`, the inhibition in test [2], in test [3] and in test [4] was under 50% in each case.
Turning to `CN1CCN(c2ccc(-c3cnc4c(c3)N(Cc3cc(Cl)ccc3C(F)(F)F)CCN4)cn2)CC1`, the inhibition in test [1], in test [2], in test [3], in test [4] and in test [5] was under 50% each time.
Take `COC1CCN(C(=O)c2ccc(-c3cnc4c(c3)N(Cc3cc(Cl)ccc3C(F)(F)F)CCN4)cc2)CC1`: the inhibition in test [2], in test [3] and in test [4] was under 50% each time.
Consider `O=C(c1ccc(-c2cnc3c(c2)N(Cc2cc(Cl)ccc2C(F)(F)F)CCN3)cc1)N1CCC(N2CCCC2)CC1`, for which the inhibition in test [2], in test [3] and in test [4] was under 50% in each case.
Regarding `CN1CCN(c2ccc(-c3cnc4c(c3)N(Cc3c(F)ccc(F)c3Cl)CCN4)cn2)CC1`, the inhibition was under 50% in test [1]; under 50% in test [2]; 87% in test [3]; under 50% in test [4]; under 50% in test [5].
In the case of `O=C(c1ccc(-c2cnc3c(c2)N(Cc2cc(Cl)ccc2C(F)(F)F)CCN3)cc1)N1CCCCC1`, the inhibition in test [2], in test [3] and in test [4] was under 50% each time.
In the case of `CC(=O)N1CCN(c2cc(-c3cnc4c(c3)N(Cc3cc(Cl)ccc3C(F)(F)F)CCN4)ccn2)CC1`, the inhibition in test [1], in test [2], in test [3], in test [4] and in test [5] was under 50% each time.

The record behind these values is ChEMBL document CHEMBL1165965, “Synthesis and structure-activity relationships of 1,2,3,4-tetrahydropyrido[2,3-b]pyrazines as potent and selective inhibitors of the anaplastic lymphoma kinase” (Bioorg Med Chem, 2010).
